What was measured:
Renin (Sus scrofa) = test: Inhibition of hog kidney renin at 10e-9 M concentration; details: read-out: I50
Renin [1] = molecular target: T1, Renin (Homo sapiens, UniProt P00797); test: Inhibition of purified human kidney renin, radioimmunoassay using the natural substrate partially pure angiotensinogen at 10e-9 M concentration
T1 sequence (P00797 whole entry): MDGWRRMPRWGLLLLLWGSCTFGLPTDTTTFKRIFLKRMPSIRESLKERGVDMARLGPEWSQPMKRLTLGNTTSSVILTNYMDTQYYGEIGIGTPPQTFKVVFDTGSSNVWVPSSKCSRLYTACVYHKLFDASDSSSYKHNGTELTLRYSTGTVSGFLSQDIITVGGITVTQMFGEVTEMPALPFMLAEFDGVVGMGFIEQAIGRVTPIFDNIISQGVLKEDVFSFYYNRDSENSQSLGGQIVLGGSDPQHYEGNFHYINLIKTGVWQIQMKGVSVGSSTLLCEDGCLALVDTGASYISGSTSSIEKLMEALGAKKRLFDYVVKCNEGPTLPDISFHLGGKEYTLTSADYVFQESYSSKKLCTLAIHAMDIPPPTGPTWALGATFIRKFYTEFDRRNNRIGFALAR
Method in brief: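 Purified human kidney renin (0.02 ng) with 500 ng partially purified human angiotensinogen (0.08 μM, about 1% pure), 60 min at 37°C in 0.1 M citrate phosphate, pH 7.20. Inhibitor added in 10% methanol or DMF. Quenched by boiling for 1 min.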

Renin [2] = molecular target: T1, Renin; test: Inhibition of human plasma renin at 10e-9 M concentration; details: read-out: I50
Method in brief: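 Human plasma renin acting on endogenous plasma angiotensinogen at pH 7.4 (phosphate), 37°C. Renin and substrate levels were not measured. 8-Hydroxyquinoline or phenylmethanesulfonyl fluoride served as angiotensinase inhibitor. Angiotensin I was measured by radioimmunoassay. I50 values were generally reproducible within ±30%.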

Renin [3] = molecular target: T1, Renin; test: Inhibition of purified human kidney renin, radioimmunoassay using a synthetic tetradecapeptide renin substrate at 10e-9 M concentration
Renin [4] = molecular target: T1, Renin; test: Inhibition of purified human kidney renin, fluorometric assay using a synthetic tetradecapeptide renin substrate at 10e-9 M concentration
Method in brief: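 Purified human kidney renin with synthetic tetradecapeptide substrate, read fluorometrically for peptidal amino termini, at 37°C in 0.10 M citrate phosphate, pH 7.20. Ki from linear I/V vs. [I] plots, assuming competitive inhibition. Estimated error ±20%.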

C=C1c2ccccc2CC(NC(=O)[C@H](CC(C)C)NC(=O)CC(O)C(CC(C)C)NC(=O)[C@H](Cc2c[nH]cn2)NC(=O)[C@H](Cc2ccccc2)NC(=O)OC(C)(C)C)c2ccccc21 (stereo not given in full)
IC50 (Renin (Sus scrofa)): 5.8 nM
Ki (Renin [1]): 320 nM
IC50 (Renin [2]): 569 nM
Ki (Renin [3]): 520 nM
Ki (Renin [4]): 120 nM

CC(C)CC(NC(=O)[C@H](Cc1c[nH]cn1)NC(=O)[C@H](Cc1ccccc1)NC(=O)OC(C)(C)C)C(O)CC(=O)N[C@@H](CC(C)C)C(=O)NC1CCN(Cc2ccccc2)CC1 (stereo not given in full)
IC50 (Renin (Sus scrofa)): 280 nM
Ki (Renin [1]): 97 nM
IC50 (Renin [2]): 127 nM
Ki (Renin [3]): 0.04 nM
Ki (Renin [4]): 0.064 nM

CC(C)CC(NC(=O)[C@H](Cc1c[nH]cn1)NC(=O)[C@H](Cc1ccccc1)NC(=O)OC(C)(C)C)C(O)CC(=O)N[C@@H](CC(C)C)C(=O)NC(C)C(O)c1ccccc1 (stereo not given in full)
IC50 (Renin (Sus scrofa)): 480 nM
Ki (Renin [1]): 220 nM
IC50 (Renin [2]): 178 nM
Ki (Renin [3]): 36 nM
Ki (Renin [4]): 67 nM

CC(C)CC(NC(=O)[C@H](Cc1cnc[nH]1)NC(=O)[C@H](Cc1ccccc1)NC(=O)OC(C)(C)C)C(O)CC(=O)N[C@@H](CC(C)C)C(=O)NC(C)c1ccccc1 (single isomer, unassigned; (+))
IC50 (Renin (Sus scrofa)): 14 nM
Ki (Renin [1]): 100 nM
IC50 (Renin [2]): 49 nM
Ki (Renin [3]): 6 nM
Ki (Renin [4]): 19 nM
